Assay results reported in ChEMBL document CHEMBL1821716, “Pyrazolopyridine inhibitors of B-RafV600E. Part 2: structure-activity relationships” (Bioorg Med Chem Lett, 2011).

Legend:
[1] = Inhibition of basal ERK phosphorylation in human MALME-3M cells; type: cell-based
[2] = biological target: Tyrosine-protein kinase Srms (Homo sapiens) (UniProt Q9H3Y6); assay: Inhibition of SRMS at 1 uM
Summary of the method: (§1)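 Kinase selectivity panel reported as percent inhibition of each kinase at a single test-compound concentration. Values are means of at least two experiments.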

[3] = biological target: Tyrosine-protein kinase Lck (Homo sapiens) (UniProt P06239); assay: Inhibition of LCK at 1 uM; summary of the method: as §1
[4] = biological target: Proto-oncogene tyrosine-protein kinase Src (Homo sapiens) (UniProt P12931); assay: Inhibition of SRC at 1 uM; summary of the method: as §1
[5] = biological target: Receptor-type tyrosine-protein kinase FLT3 (Homo sapiens) (UniProt P36888); assay: Inhibition of FLT3 at 1 uM; summary of the method: as §1
[6] = biological target: Tyrosine-protein kinase Fgr (Homo sapiens) (UniProt P09769); assay: Inhibition of FGR at 1 uM; summary of the method: as §1
[7] = biological target: Serine/threonine-protein kinase B-raf (Homo sapiens, UniProt P15056, V600E); assay: Inhibition of full length B-Raf V600E mutant
[8] = biological target: T1, Aurora kinase A (Homo sapiens) (UniProt O14965); assay: Inhibition of aurora A at 1 uM; summary of the method: as §1
T1 sequence (whole entry): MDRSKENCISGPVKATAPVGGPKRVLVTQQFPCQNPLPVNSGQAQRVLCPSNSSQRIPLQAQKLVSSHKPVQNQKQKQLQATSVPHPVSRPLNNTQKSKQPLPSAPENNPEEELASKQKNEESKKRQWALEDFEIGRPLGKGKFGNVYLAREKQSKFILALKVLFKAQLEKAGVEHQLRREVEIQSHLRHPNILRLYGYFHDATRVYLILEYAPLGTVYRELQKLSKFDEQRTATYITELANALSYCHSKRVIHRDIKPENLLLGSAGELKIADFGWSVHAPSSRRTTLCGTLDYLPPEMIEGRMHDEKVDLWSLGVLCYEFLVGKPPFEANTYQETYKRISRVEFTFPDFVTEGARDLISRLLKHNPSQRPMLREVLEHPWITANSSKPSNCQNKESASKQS

[9] = biological target: Protein-tyrosine kinase 6 (Homo sapiens) (UniProt Q13882); assay: Inhibition of PTK6 at 1 uM; summary of the method: as §1
Chain of Protein-tyrosine kinase 6 (Homo sapiens) (Q13882 whole entry, looked up): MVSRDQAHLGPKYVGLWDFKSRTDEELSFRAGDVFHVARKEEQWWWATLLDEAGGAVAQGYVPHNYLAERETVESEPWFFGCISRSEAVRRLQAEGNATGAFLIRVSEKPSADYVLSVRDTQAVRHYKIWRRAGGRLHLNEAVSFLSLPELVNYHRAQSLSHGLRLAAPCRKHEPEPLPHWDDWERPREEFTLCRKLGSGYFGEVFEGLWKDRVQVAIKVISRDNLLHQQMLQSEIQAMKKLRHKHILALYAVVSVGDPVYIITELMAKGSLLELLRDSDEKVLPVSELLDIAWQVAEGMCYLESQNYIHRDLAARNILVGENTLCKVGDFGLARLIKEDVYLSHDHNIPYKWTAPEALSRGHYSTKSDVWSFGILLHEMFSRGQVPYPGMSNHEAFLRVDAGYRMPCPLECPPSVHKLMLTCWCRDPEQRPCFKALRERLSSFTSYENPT

Chain of Tyrosine-protein kinase Fgr (Homo sapiens) (P09769 2-529 limits assumed): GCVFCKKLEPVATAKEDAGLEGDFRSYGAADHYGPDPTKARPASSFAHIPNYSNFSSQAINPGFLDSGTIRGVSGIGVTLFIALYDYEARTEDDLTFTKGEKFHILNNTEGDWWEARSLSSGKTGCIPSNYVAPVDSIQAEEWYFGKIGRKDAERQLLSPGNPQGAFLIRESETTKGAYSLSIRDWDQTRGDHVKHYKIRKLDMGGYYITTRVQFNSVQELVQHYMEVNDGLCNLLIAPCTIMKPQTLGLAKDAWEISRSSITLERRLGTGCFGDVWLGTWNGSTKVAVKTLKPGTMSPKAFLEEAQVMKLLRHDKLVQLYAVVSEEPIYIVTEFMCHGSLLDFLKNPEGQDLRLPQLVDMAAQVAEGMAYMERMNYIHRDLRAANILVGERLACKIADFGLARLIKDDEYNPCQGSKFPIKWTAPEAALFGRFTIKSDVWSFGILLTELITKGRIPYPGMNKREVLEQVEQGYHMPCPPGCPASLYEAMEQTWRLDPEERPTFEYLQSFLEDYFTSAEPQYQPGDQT
Chain of Tyrosine-protein kinase Srms (Homo sapiens) (Q9H3Y6 whole entry): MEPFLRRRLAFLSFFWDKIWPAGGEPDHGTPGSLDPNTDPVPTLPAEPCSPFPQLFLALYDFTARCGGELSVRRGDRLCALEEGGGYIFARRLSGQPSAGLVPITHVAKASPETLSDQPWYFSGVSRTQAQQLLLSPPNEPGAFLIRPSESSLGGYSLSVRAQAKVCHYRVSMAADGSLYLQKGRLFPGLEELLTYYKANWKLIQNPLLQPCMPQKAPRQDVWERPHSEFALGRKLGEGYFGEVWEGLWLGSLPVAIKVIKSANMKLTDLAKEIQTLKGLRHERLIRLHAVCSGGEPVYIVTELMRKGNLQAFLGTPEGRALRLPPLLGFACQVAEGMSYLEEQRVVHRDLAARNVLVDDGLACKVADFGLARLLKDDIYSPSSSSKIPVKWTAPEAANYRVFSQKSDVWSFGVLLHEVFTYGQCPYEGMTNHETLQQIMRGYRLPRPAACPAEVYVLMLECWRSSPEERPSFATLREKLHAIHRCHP
Chain of Serine/threonine-protein kinase B-raf (P15056 2-766 V600E limits assumed): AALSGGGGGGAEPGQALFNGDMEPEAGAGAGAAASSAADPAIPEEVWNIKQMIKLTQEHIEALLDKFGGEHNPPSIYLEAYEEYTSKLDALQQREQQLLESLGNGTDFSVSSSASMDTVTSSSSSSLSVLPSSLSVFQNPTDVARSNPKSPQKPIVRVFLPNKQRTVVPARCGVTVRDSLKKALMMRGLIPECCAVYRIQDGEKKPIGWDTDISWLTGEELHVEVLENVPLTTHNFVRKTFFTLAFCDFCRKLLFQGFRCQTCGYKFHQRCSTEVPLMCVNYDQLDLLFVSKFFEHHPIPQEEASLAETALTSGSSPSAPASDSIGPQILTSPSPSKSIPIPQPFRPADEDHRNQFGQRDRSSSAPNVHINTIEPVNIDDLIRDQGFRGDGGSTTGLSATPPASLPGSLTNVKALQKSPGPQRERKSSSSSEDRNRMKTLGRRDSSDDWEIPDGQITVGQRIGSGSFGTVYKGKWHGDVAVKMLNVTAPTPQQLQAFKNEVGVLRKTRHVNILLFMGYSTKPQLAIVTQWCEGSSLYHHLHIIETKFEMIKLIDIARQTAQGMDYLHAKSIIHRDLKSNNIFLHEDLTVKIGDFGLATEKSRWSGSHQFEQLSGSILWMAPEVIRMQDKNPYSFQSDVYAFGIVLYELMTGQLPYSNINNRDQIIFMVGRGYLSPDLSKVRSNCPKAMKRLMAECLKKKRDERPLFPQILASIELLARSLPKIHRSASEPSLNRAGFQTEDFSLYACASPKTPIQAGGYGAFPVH
Chain of Receptor-type tyrosine-protein kinase FLT3 (Homo sapiens) (P36888 whole entry): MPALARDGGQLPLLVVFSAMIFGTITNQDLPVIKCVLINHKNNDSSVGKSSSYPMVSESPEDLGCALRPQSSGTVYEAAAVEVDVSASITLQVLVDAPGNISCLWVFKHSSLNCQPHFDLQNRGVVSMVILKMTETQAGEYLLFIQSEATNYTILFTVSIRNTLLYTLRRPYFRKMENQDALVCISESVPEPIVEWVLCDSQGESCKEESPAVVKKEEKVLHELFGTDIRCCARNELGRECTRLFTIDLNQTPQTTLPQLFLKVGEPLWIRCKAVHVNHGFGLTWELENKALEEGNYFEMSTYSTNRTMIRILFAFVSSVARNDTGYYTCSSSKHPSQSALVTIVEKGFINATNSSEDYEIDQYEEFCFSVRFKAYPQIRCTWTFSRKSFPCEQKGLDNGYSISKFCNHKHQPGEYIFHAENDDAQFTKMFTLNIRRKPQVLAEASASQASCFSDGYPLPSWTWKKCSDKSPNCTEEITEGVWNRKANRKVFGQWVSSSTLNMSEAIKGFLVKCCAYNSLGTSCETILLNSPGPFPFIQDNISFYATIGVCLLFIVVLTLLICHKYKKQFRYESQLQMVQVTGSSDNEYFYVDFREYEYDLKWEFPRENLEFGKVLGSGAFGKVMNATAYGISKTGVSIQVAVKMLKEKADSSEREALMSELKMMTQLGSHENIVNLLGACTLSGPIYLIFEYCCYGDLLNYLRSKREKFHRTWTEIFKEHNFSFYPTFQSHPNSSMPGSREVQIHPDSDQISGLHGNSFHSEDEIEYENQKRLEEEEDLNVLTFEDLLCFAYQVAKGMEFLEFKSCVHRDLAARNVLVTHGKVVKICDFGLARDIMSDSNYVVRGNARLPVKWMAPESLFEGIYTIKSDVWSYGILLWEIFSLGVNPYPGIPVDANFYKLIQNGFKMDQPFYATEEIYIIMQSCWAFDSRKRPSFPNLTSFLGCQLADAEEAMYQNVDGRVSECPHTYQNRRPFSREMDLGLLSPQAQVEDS
Chain of Proto-oncogene tyrosine-protein kinase Src (Homo sapiens) (P12931 2-536 limits assumed): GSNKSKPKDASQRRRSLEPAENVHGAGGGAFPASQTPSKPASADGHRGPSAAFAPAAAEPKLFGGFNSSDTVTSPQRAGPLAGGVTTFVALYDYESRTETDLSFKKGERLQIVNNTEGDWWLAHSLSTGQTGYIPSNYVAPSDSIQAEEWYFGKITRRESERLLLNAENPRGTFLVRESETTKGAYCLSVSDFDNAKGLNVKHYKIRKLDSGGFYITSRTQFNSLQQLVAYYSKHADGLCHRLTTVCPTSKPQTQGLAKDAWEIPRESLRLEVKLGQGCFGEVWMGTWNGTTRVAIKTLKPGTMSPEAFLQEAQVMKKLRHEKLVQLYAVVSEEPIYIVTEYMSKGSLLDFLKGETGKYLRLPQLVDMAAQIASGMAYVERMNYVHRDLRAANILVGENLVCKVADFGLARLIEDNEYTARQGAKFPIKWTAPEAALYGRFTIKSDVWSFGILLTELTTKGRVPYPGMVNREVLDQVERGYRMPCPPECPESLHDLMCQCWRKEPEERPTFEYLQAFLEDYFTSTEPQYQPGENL
Chain of Tyrosine-protein kinase Lck (Homo sapiens) (P06239 2-509 limits assumed): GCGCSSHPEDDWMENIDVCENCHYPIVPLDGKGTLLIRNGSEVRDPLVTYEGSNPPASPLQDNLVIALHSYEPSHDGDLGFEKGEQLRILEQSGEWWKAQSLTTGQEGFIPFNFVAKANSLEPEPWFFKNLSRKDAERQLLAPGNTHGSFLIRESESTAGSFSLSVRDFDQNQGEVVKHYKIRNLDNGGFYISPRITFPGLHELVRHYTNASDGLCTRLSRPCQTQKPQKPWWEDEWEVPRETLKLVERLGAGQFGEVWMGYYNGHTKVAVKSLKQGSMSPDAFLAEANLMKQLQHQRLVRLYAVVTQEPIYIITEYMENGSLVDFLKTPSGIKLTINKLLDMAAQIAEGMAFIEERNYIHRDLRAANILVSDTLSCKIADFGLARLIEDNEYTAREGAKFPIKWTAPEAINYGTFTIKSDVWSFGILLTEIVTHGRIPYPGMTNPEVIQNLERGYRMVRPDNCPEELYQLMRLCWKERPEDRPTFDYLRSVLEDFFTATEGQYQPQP

Structure (SMILES): COc1n[nH]c2ncc(NC(=O)c3c(F)ccc(NS(=O)(=O)c4cccc(F)c4)c3F)cc12
- IC50 [1]: 12 nM
- inhibition [2]: 98%
- inhibition [3]: 96%
- inhibition [4]: 77%
- inhibition [5]: 77%
- inhibition [6]: 98%
- IC50 [7]: 0.7 nM
- inhibition [8]: 52%
- inhibition [9]: 101%
